Test results as given in ChEMBL document CHEMBL1137689, “Amines and oximes derived from deoxybenzoins as Helicobacter pylori urease inhibitors” (Eur J Med Chem, 2009).
Calls of active or inactive are those of the source. The calls are words filed in the database; no cut-off is given here.

Each compound was assayed against Urease subunit alpha/Urease subunit beta (Helicobacter pylori (strain ATCC 700392 / 26695) (Campylobacterpylori), UniProt P69996) (assay: Inhibition of Helicobacter pylori ATCC 43504 urease assessed as ammonia production by indophenol method).
How it was run: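 Crude urease from H. pylori cells, grown 24 h at 37 °C microaerobically (5% O2, 10% CO2, 85% N2) in brucella broth with 10% heat-inactivated horse serum. Cells were washed in PBS pH 7.4 and stored at -80 °C; the extract was kept 1:1 in glycerol at 4 °C. Enzyme (4U) was preincubated with compound 3 h at room temperature. Percent inhibition was screened at 400 µg/mL; IC50 also determined.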

Sequence of Urease subunit alpha/Urease subunit beta (P69996 whole entry): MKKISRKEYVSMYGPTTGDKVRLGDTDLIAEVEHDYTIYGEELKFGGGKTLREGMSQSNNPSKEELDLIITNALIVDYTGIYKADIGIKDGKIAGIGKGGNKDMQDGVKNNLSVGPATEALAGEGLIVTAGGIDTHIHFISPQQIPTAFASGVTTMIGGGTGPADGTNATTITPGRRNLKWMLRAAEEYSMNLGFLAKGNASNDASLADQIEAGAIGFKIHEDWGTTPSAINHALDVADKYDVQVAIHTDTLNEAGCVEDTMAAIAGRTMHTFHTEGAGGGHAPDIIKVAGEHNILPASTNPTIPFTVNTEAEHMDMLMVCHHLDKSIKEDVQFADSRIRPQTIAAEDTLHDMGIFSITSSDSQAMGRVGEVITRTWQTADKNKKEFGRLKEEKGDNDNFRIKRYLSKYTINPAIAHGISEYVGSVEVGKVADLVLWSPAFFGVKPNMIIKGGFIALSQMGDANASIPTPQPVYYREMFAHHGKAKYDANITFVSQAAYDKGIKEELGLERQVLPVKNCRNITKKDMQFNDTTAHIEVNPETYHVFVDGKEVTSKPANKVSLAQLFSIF
Sequence of Urease subunit alpha/Urease subunit beta (P14916 whole entry, further chain): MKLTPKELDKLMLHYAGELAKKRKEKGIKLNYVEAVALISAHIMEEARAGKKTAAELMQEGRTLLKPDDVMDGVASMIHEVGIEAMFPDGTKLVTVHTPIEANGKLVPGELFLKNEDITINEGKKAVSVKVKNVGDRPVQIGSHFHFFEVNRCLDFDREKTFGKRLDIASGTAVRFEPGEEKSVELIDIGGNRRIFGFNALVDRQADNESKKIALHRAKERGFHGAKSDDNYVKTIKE

Which IC50 does the source give for `CC(=O)NO` [ACETOHYDROXAMIC ACID] here?
The IC50 was 11 µM.

With `NC(Cc1ccc(O)cc1)c1ccc(O)c(O)c1O` (stereo unspecified) as the compound, how does the IC50 read?
The IC50 was 47 µM.

Each compound was assayed against Urease subunit alpha/Urease subunit beta (Helicobacter pylori (strain ATCC 700392 / 26695) (Campylobacterpylori)) (UniProt P69996+P14916) (assay: Inhibition of Helicobacter pylori ATCC 43504 urease assessed as ammonia production at 400 ug/mL by indophenol method).
How it was run: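 Crude urease prepared from H. pylori ATCC 43504 grown 24 h at 37 °C in brucella broth with 10% heat-inactivated horse serum, microaerobic (5% O2, 10% CO2, 85% N2). Cells washed in PBS pH 7.4, stored -80 °C; urease in equal-volume glycerol kept at 4 °C. Enzyme (4U) preincubated with compound 3 h at room temperature; ammonia production read by indophenol method; percent inhibition.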

Sequence of Urease subunit alpha/Urease subunit beta (Helicobacter pylori (strain ATCC 700392 / 26695) (Campylobacterpylori)) (P14916 whole entry, looked up): as the sequence (P14916 whole entry, further chain) above
Sequence of Urease subunit alpha/Urease subunit beta (Helicobacter pylori (strain ATCC 700392 / 26695) (Campylobacterpylori)) (P69996 whole entry, looked up): as the sequence (P69996 whole entry) above

With `O=C(Cc1ccc(F)cc1)c1ccc(O)c(O)c1O` as the compound, how does the inhibition read?
The inhibition was 44%.

Which inhibition does the source give for `NC(Cc1ccc(O)cc1)c1c(O)cc(O)cc1O` (stereo unspecified) here?
Its inhibition is 28%.

For `O/N=C(\Cc1ccc(O)cc1)c1c(O)cc(O)cc1O`, which inhibition is on record?
Its inhibition is 13%.

With `O=C(Cc1ccc(F)cc1)c1ccc(O)cc1O` as the compound, how does the inhibition read?
Its inhibition is 16%.

With `COc1cc(O)c(C(N)Cc2ccc(OO)cc2)c(OC)c1` (stereo unspecified) as the compound, how does the inhibition read?
The inhibition was “inactive”.

How did the inhibition turn out when `O/N=C(\Cc1ccc(O)cc1)c1ccc(O)c(O)c1` was run?
The inhibition was 62%.

How did the inhibition turn out when `COc1ccc(CC(N)c2ccc(O)cc2O)cc1` (stereo unspecified) was run?
Its inhibition is 73%.

With `O/N=C(\Cc1ccc(F)cc1)c1ccc(O)c(O)c1O` as the compound, how does the inhibition read?
The inhibition was 55%.

With `COc1c(O)cc(O)c(/C(Cc2ccc(O)cc2)=N/O)c1O` as the compound, how does the inhibition read?
Its inhibition is 38%.

With `NC(Cc1ccc([N+](=O)[O-])cc1)c1ccc(O)cc1O` (stereo unspecified) as the compound, how does the inhibition read?
Its inhibition is “inactive”.

For `O/N=C(/Cc1ccc(O)cc1)c1ccc(O)c(O)c1O`, which inhibition is on record?
Its inhibition is 73%.

With `COc1ccc(CC(=N)c2ccc(OC)c(OC)c2OC)cc1` as the compound, how does the inhibition read?
Its inhibition is 11%.

How did the inhibition turn out when `NC(Cc1ccc(F)cc1)c1ccc(O)c(O)c1O` (stereo unspecified) was run?
The inhibition was 80%.

How did the inhibition turn out when `O/N=C(/Cc1ccc(F)cc1)c1ccc(O)cc1O` was run?
Its inhibition is 23%.

For `COc1cc(O)c(/C(Cc2ccc(OO)cc2)=N/O)c(OC)c1`, which inhibition is on record?
Its inhibition is 15%.

Which inhibition does the source give for `O=C(Cc1ccc([N+](=O)[O-])cc1)c1ccc(O)cc1O` here?
Its inhibition is “inactive”.

Which inhibition does the source give for `O=[N+]([O-])c1ccc(C/C(=N/O)c2ccc(O)cc2O)cc1` here?
The inhibition was “inactive”.

How did the inhibition turn out when `COc1ccc(CC(=O)c2ccc(OC)c(OC)c2OC)cc1` was run?
The inhibition was “inactive”.

With `COc1ccc(C/C(=N/O)c2ccc(OC)c(OC)c2OC)cc1` as the compound, how does the inhibition read?
The inhibition was “inactive”.

With `NC(Cc1ccc(O)cc1)c1ccc(O)c(O)c1O` (stereo unspecified) as the compound, how does the inhibition read?
The inhibition was 97.3%.

Which inhibition does the source give for `COc1cc(O)c(C(=O)Cc2ccc(OO)cc2)c(OC)c1` here?
The inhibition was “inactive”.

How did the inhibition turn out when `NC(Cc1ccc(F)cc1)c1ccc(O)cc1O` (stereo unspecified) was run?
Its inhibition is 48%.

How did the inhibition turn out when `COc1ccc(C/C(=N\O)c2ccc(O)cc2O)cc1` was run?
The inhibition was 36%.

Which inhibition does the source give for `O=C(Cc1ccc(O)cc1)c1c(O)cc(O)cc1O` here?
Its inhibition is “inactive”.
